Reference: ChEMBL document CHEMBL5532683, “Design, Synthesis, and Bioevaluation of Transcriptional Enhanced Assocciated Domain (TEAD) PROTAC Degraders” (ACS Med Chem Lett, 2024)
Calls of active or inactive are those of the source. The rule behind the calls is not given here.

How the values were obtained:
NCI-H226 [1] = assay: Antiproliferative activity against human NCI-H226 cells incubated for 120 hrs by Celltiter-glo luminescent assay; assay type: functional, cell-based; settings: NCI-H226, 120 h
Summary of the method: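 5-day exposure of NF2-deficient NCI-H226 cells to compounds at a range of concentrations; IC50 taken as mean ± SEM of four independent replicates.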

[2] = molecular target: T1, Protein cereblon-TEAD (Homo sapiens) (UniProt P28347+Q96SW2+Q15561+Q15562+Q99594); assay: Protac activity at CRBN/TEAD in human NCI-H226 cells at 0.1 uM incubated for 24 hrs by Western blot analysis; assay type: cell-based
T1 sequence (Q15562 whole entry partner): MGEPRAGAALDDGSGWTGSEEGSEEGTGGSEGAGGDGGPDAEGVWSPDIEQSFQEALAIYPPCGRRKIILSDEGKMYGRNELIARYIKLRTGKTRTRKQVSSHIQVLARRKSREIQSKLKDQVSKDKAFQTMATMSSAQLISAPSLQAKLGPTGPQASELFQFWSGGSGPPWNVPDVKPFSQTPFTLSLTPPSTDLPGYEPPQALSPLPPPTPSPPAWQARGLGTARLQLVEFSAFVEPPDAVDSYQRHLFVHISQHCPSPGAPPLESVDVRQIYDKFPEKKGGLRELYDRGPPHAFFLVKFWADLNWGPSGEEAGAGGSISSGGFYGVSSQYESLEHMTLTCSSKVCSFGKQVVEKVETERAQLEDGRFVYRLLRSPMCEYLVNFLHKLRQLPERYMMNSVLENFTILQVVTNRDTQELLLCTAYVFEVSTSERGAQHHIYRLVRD
T1 sequence (Q96SW2 whole entry partner): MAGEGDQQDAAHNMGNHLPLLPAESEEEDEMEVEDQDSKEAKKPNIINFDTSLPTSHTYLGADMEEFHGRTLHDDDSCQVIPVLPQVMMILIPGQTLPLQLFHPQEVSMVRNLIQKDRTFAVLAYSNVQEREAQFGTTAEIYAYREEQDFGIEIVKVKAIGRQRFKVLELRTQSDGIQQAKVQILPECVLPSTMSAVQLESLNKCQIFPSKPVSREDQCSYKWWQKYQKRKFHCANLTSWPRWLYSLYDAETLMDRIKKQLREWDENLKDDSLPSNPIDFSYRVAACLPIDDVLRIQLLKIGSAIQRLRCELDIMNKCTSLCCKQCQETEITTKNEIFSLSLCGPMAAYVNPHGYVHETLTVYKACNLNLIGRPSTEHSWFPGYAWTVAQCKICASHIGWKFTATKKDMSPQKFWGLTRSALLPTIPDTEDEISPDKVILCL
T1 sequence (Q99594 2-435 partner limits assumed): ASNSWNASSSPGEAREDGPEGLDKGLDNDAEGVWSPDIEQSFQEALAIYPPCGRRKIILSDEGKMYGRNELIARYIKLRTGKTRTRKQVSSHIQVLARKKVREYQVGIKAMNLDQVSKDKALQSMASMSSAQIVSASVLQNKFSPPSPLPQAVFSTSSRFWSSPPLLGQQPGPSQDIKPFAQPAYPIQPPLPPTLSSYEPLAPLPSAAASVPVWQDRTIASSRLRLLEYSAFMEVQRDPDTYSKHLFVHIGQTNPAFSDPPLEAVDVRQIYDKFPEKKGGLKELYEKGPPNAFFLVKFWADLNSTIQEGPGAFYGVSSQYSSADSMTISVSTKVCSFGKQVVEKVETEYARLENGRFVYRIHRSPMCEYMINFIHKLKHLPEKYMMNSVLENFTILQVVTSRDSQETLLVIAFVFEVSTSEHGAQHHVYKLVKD
T1 sequence (P28347 whole entry): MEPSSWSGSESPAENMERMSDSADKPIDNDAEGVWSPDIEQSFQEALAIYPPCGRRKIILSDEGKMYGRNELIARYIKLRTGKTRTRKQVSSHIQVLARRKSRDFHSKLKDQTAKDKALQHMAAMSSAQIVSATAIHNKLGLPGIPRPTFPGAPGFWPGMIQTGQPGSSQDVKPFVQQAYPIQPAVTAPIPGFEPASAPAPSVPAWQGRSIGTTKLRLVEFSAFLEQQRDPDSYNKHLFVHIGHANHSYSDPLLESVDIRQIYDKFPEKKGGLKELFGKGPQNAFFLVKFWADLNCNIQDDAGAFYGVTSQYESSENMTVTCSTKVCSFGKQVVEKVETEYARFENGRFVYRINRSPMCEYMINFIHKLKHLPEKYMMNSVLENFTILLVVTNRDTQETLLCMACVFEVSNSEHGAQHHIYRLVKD
T1 sequence (Q15561 whole entry partner): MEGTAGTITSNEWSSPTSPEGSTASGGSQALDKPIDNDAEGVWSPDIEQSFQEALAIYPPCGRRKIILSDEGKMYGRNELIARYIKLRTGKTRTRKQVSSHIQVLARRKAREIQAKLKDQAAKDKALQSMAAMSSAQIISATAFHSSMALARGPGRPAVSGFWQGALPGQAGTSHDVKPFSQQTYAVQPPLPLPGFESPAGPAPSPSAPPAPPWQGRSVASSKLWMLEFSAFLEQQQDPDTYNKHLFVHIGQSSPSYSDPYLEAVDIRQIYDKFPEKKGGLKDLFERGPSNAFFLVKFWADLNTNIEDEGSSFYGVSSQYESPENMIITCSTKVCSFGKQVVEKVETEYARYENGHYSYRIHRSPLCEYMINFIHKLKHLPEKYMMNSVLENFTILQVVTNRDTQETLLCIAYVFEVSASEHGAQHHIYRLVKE
Summary of the method: (§1)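 NCI-H226 cells exposed 24 h to 0.1, 1 or 10 μM compound. TEAD detected with pan-TEAD antibody by Western blot and quantified as percent degradation. Mean ± SEM of three independent replicates.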

NCI-H226 [3] = assay: Downregulation of AMOTL2 gene expression in human NCI-H226 cells incubated for 8 hrs by RT-qPCR analysis; assay type: functional, cell-based; settings: dose 0.5-1 µM
Summary of the method: (§2)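 NCI-H226 cells exposed to 0.5 or 1 μM compound for 8 h. Transcript levels measured by qPCR. Mean ± SEM of three independent replicates.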

NCI-H226 [4] = assay: Downregulation of CTGF gene expression in human NCI-H226 cells incubated for 8 hrs by RT-qPCR analysis; assay type: functional, cell-based; settings: dose 0.5-1 µM; summary of the method: as §2
[5] = molecular target: T1, Protein cereblon-TEAD (Homo sapiens); assay: Protac activity at CRBN/TEAD in human NCI-H226 cells at 1 uM preincubated with thalidomide for 1 hr followed by compound addition and measured after 8 hrs by Western blot analysis; assay type: cell-based
Summary of the method: (§3)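 Rescue design: NCI-H226 cells pretreated 1 h with BafA1, MG132, thalidomide or VT107, then cotreated 8 h with compound. Protein levels measured by Western blot.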

[6] = molecular target: Protein cereblon/Transcriptional enhancer factor TEF-5 (Homo sapiens) (UniProt Q96SW2+Q99594); assay: Protac activity at CRBN (unknown origin) /Flag-tagged TEAD3 (unknown origin) transfected in HEK293T cells at 9.75 to 1000 nM pretreated with cycloheximide for 2 hrs followed by compound addition and measured after 24 hrs by Western blot analysis; assay type: cell-based; settings: dose 9.75-1000 nM
Chain of Protein cereblon/Transcriptional enhancer factor TEF-5 (Homo sapiens) (Q96SW2 whole entry, looked up, canonical isoform): as the sequence (Q96SW2 whole entry partner) above
Chain of Protein cereblon/Transcriptional enhancer factor TEF-5 (Homo sapiens) (Q99594 whole entry, looked up, canonical isoform): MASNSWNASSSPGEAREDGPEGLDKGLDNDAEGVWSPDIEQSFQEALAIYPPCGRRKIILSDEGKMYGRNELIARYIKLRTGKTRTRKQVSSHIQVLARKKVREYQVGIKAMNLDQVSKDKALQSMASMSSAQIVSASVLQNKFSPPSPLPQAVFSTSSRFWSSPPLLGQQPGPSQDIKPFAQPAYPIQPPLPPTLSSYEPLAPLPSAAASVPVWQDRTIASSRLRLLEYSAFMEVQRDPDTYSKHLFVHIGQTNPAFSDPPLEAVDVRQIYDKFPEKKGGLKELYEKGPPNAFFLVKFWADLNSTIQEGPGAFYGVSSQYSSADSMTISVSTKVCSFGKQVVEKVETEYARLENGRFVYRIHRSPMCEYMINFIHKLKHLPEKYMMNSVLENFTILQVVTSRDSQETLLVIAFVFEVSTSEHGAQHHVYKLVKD
Summary of the method: (§4)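 293T cells transfected separately with Flag-TEAD1, -2, -3 or -4. Pretreated 2 h with 200 μg/mL cycloheximide, then 24 h with compound at a series of concentrations. Isoform detected by anti-Flag Western blot and quantified. DC50 or maximal degradation derived. Mean ± SEM of three independent replicates.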

Protein cereblon-TEAD = assay: Protac activity at CRBN/TEAD in human NCI-H226 cells incubated for 24 hrs by Western blot analysis; assay type: cell-based
Summary of the method: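 NCI-H226 cells exposed 24 h to compound across a broad concentration range. Pan-TEAD Western blot quantified; DC50 (half-maximal degradation concentration) derived. Mean ± SEM of three independent replicates.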

[7] = molecular target: T1, Protein cereblon-TEAD (Homo sapiens); assay: Protac activity at CRBN/TEAD in human NCI-H226 cells at 1 uM preincubated with BafA1 for 1 hr followed by compound addition and measured after 8 hrs by Western blot analysis; assay type: cell-based; summary of the method: as §3
[8] = molecular target: T1, Protein cereblon-TEAD (Homo sapiens); assay: Protac activity at CRBN/TEAD in human NCI-H226 cells at 1 uM preincubated with VT107 for 1 hr followed by compound addition and measured after 8 hrs by Western blot analysis; assay type: cell-based; summary of the method: as §3
NCI-H226 [9] = assay: Downregulation of CYR61 gene expression in human NCI-H226 cells incubated for 8 hrs by RT-qPCR analysis; assay type: functional, cell-based; settings: dose 0.5-1 µM; summary of the method: as §2
[10] = molecular target: T1, Protein cereblon-TEAD (Homo sapiens); assay: Protac activity at CRBN/TEAD in human NCI-H226 cells at 1 uM incubated for 10 to 24 hrs by Western blot analysis; assay type: cell-based; settings: time 10-24 hrs
Summary of the method: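 Time course in NCI-H226 cells: 1 μM compound for 1 to 24 h, pan-TEAD Western blot quantified. Mean ± SEM of three independent replicates.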

NCI-H226 [11] = assay: Downregulation of NPPB gene expression in human NCI-H226 cells incubated for 8 hrs by RT-qPCR analysis; assay type: functional, cell-based; settings: dose 0.5-1 µM; summary of the method: as §2
NCI-H226 [12] = assay: Upregulation of FBXO32 gene expression in human NCI-H226 cells incubated for 8 hrs by RT-qPCR analysis; assay type: functional, cell-based; settings: dose 0.5-1 µM; summary of the method: as §2
[13] = molecular target: T1, Protein cereblon-TEAD (Homo sapiens); assay: Protac activity at CRBN/TEAD in human NCI-H226 cells at 1 uM preincubated with MG132 for 1 hr followed by compound addition and measured after 8 hrs by Western blot analysis; assay type: cell-based; summary of the method: as §3
NCI-H226 [14] = assay: Downregulation of IGFBP3 gene expression in human NCI-H226 cells incubated for 8 hrs by RT-qPCR analysis; assay type: functional, cell-based; settings: dose 0.5-1 µM; summary of the method: as §2
NCI-H2452 = assay: Antiproliferative activity against human NCI-H2452 cells incubated for 120 hrs by Celltiter-glo luminescent assay; assay type: functional, cell-based; settings: NCI-H2452, 120 h
Summary of the method: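 NCI-H2452 cells (wild-type NF2) exposed to compound over a concentration range; IC50 estimated from the dose-response.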

[15] = molecular target: Protein cereblon/Transcriptional enhancer factor TEF-1 (Homo sapiens) (UniProt P28347+Q96SW2); assay: Protac activity at CRBN (unknown origin) /Flag-tagged TEAD1 (unknown origin) transfected in HEK293T cells at 9.75 to 1000 nM pretreated with cycloheximide for 2 hrs followed by compound addition and measured after 24 hrs by Western blot analysis; assay type: cell-based; settings: dose 9.75-1000 nM; summary of the method: as §4
Chain of Protein cereblon/Transcriptional enhancer factor TEF-1 (Homo sapiens) (P28347 whole entry, looked up): as the sequence (P28347 whole entry) above
Chain of Protein cereblon/Transcriptional enhancer factor TEF-1 (Homo sapiens) (Q96SW2 whole entry, looked up): as the sequence (Q96SW2 whole entry partner) above

[16] = molecular target: Protein cereblon/Programmed cell death protein 2 (Homo sapiens) (UniProt Q96SW2+Q16342); assay: Protac activity at CRBN/PDCD2 in human NCI-H226 cells at 0.01 to 10 uM incubated for 24 hrs by Western blot analysis; assay type: cell-based; settings: dose 0.01-10 µM
Chain of Protein cereblon/Programmed cell death protein 2 (Homo sapiens) (Q16342 whole entry, looked up): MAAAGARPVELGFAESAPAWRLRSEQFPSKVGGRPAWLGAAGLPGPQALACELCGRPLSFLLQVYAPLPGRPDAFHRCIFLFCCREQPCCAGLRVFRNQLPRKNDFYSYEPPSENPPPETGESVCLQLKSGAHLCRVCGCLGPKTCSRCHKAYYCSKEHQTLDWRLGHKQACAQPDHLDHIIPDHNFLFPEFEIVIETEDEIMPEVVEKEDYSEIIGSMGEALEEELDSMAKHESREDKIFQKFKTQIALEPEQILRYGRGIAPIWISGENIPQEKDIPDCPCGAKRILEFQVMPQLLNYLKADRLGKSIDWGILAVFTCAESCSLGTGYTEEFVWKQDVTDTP
Chain of Protein cereblon/Programmed cell death protein 2 (Homo sapiens) (Q96SW2 whole entry, looked up): as the sequence (Q96SW2 whole entry partner) above
Summary of the method: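 PDCD2 degradation in NCI-H226 cells after 24 h with compound at 0.01, 0.1, 1 and 10 μM, assessed by Western blot.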

[17] = molecular target: Protein cereblon/Transcriptional enhancer factor TEF-4 (Homo sapiens, UniProt Q96SW2+Q15562); assay: Protac activity at CRBN (unknown origin) /Flag-tagged TEAD2 (unknown origin) transfected in HEK293T cells pretreated with cycloheximide for 2 hrs followed by compound addition and measured after 24 hrs by Western blot analysis; assay type: cell-based; summary of the method: as §4
Chain of Protein cereblon/Transcriptional enhancer factor TEF-4 (Q96SW2 whole entry): as the sequence (Q96SW2 whole entry partner) above
Chain of Protein cereblon/Transcriptional enhancer factor TEF-4 (Q15562 whole entry): as the sequence (Q15562 whole entry partner) above

[18] = molecular target: T1, Protein cereblon-TEAD (Homo sapiens); assay: Protac activity at CRBN/TEAD in human NCI-H226 cells at 1 to 10 uM incubated for 24 hrs by Western blot analysis; assay type: cell-based; settings: dose 1-10 µM; summary of the method: as §1
[19] = molecular target: Protein cereblon/Transcriptional enhancer factor TEF-3 (Homo sapiens) (UniProt Q96SW2+Q15561); assay: Protac activity at CRBN (unknown origin) /Flag-tagged TEAD4 (unknown origin) transfected in HEK293T cells at 9.75 to 1000 nM pretreated with cycloheximide for 2 hrs followed by compound addition and measured after 24 hrs by Western blot analysis; assay type: cell-based; settings: dose 9.75-1000 nM; summary of the method: as §4
Chain of Protein cereblon/Transcriptional enhancer factor TEF-3 (Homo sapiens) (Q15561 whole entry, looked up): as the sequence (Q15561 whole entry partner) above
Chain of Protein cereblon/Transcriptional enhancer factor TEF-3 (Homo sapiens) (Q96SW2 whole entry, looked up): as the sequence (Q96SW2 whole entry partner) above

Q: For `C[C@H](NC(=O)c1ccc2c(-c3ccc(C(F)(F)F)cc3)cccc2c1)c1cccc(NCCCCNc2cccc3c2C(=O)N(C2CCC(=O)NC2=O)C3=O)n1` (some centres undefined), which IC50 (NCI-H226 [1]) is on record?
A: 1180 nM

Q: How did the IC50 (NCI-H226 [1]) turn out when `C[C@H](NC(=O)c1ccc2c(-c3ccc(C(F)(F)F)cc3)cccc2c1)c1cccc(N)n1` was run?
A: 30 nM

Q: Which IC50 (NCI-H226 [1]) does the source give for `C[C@H](NC(=O)c1ccc2c(-c3ccc(C(F)(F)F)cc3)cccc2c1)c1cccc(NCCCNc2cccc3c2C(=O)N(C2CCC(=O)NC2=O)C3=O)n1` (some centres undefined) here?
A: 940 nM

Q: Which IC50 (NCI-H226 [1]) does the source give for `C[C@H](NC(=O)c1ccc2c(-c3ccc(C(F)(F)F)cc3)cccc2c1)c1cccc(NCCOCCNc2ccc3c(c2)C(=O)N(C2CCC(=O)NC2=O)C3=O)n1` (some centres undefined) here?
A: 350 nM

Q: For `C[C@H](NC(=O)c1ccc2c(-c3ccc(C(F)(F)F)cc3)cccc2c1)c1cccc(NCCCCCCCCNc2cccc3c2C(=O)N(C2CCC(=O)NC2=O)C3=O)n1` (some centres undefined), which IC50 (NCI-H226 [1]) is on record?
A: 5110 nM

Q: `C[C@H](NC(=O)c1ccc2c(-c3ccc(C(F)(F)F)cc3)cccc2c1)c1cccc(NCCCCCCCNc2cccc3c2C(=O)N(C2CCC(=O)NC2=O)C3=O)n1` (some centres undefined) was tested. Which IC50 (NCI-H226 [1]) did it give?
A: 2650 nM

Q: What does the source list for `C[C@H](NC(=O)c1ccc2c(-c3ccc(C(F)(F)F)cc3)cccc2c1)c1cccc(NCCOCCOCCNc2ccc3c(c2)C(=O)N(C2CCC(=O)NC2=O)C3=O)n1` (some centres undefined)?
A: Activity [2]: 42.4%; Activity (NCI-H226 [3]): Active; Activity (NCI-H226 [4]): Active; Activity [5]: inactive; Activity [6]: inactive; DC50 (Protein cereblon-TEAD): 32.7 nM; Activity [7]: Active; Activity [8]: inactive; Activity (NCI-H226 [9]): Active; Activity [10]: Active; Activity (NCI-H226 [11]): Active; Activity (NCI-H226 [12]): Active; Activity [13]: inactive; Activity (NCI-H226 [14]): Active; IC50 (NCI-H2452): > 10000 nM; Emax [15]: 40%; Activity [16]: inactive; DC50 [17]: 54.1 nM; Activity [18]: Active; IC50 (NCI-H226 [1]): 210 nM; Activity [19]: inactive

Q: Which Activity [2] does the source give for `C[C@H](NC(=O)c1ccc2c(-c3ccc(C(F)(F)F)cc3)cccc2c1)c1cccc(NCCOCCOCCOCCNc2cccc3c2C(=O)N(C2CCC(=O)NC2=O)C3=O)n1` (some centres undefined) here?
A: 45.1%

Q: And the DC50 (Protein cereblon-TEAD)?
A: 39.7 nM

Q: What about the Activity [18] of the same molecule?
A: Active

Q: And the IC50 (NCI-H226 [1])?
A: 260 nM

Q: For `C[C@H](NC(=O)c1ccc2c(-c3ccc(C(F)(F)F)cc3)cccc2c1)c1cccc(NCCNc2cccc3c2C(=O)N(C2CCC(=O)NC2=O)C3=O)n1` (some centres undefined), which IC50 (NCI-H226 [1]) is on record?
A: 1510 nM

Q: For `C[C@H](NC(=O)c1ccc2c(-c3ccc(C(F)(F)F)cc3)cccc2c1)c1cccc(NCCCCCNc2cccc3c2C(=O)N(C2CCC(=O)NC2=O)C3=O)n1` (some centres undefined), which IC50 (NCI-H226 [1]) is on record?
A: 810 nM

Q: `C[C@H](NC(=O)c1ccc2c(-c3ccc(C(F)(F)F)cc3)cccc2c1)c1cccc(NCCOCCNc2cccc3c2C(=O)N(C2CCC(=O)NC2=O)C3=O)n1` (some centres undefined) was tested. Which IC50 (NCI-H226 [1]) did it give?
A: 340 nM

Q: Which results are given for `C[C@H](NC(=O)c1ccc2c(-c3ccc(C(F)(F)F)cc3)cccc2c1)c1cccc(NCCOCCOCCOCCNc2ccc3c(c2)C(=O)N(C2CCC(=O)NC2=O)C3=O)n1` (some centres undefined)?
A: Activity [18]: Active; IC50 (NCI-H226 [1]): 230 nM

Q: With `C[C@H](NC(=O)c1ccc2c(-c3ccc(C(F)(F)F)cc3)cccc2c1)c1cccc(NCCCCCCNc2cccc3c2C(=O)N(C2CCC(=O)NC2=O)C3=O)n1` (some centres undefined) as the molecule, how does the IC50 (NCI-H226 [1]) read?
A: 1150 nM

Q: With `C[C@H](NC(=O)c1ccc2c(-c3ccc(C(F)(F)F)cc3)cccc2c1)c1cccc(NCCOCCOCCNc2cccc3c2C(=O)N(C2CCC(=O)NC2=O)C3=O)n1` (some centres undefined) as the molecule, how does the Activity [18] read?
A: Active

Q: And the IC50 (NCI-H226 [1])?
A: 290 nM
